Counter-ions that a name gives are not always drawn. Calls of active or inactive are those of the source. The calls are words filed in the database; no cut-off is given here.
Key:
Homo sapiens [1] = species on record: Homo sapiens; conditions: 10 ug/ml
Homo sapiens [2] = species on record: Homo sapiens; experiment: Inhibition of P-gp in human MCF7/ADR cells assessed as increase in intracellular Rh123 accumulation by measuring increase in fluorescence intensity after 24 hrs by fluorescence microscopic analysis; assay type: cell-based
Outline: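 Rh123 (5 μM)-exposed MCF-7/ADR cells, untreated or treated with modulator (10 μM) or verapamil (10 μg/mL), photographed by fluorescence microscopy after 24 h.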

Homo sapiens [3] = species on record: Homo sapiens; experiment: Inhibition of P-gp in human MCF7/ADR cells assessed as increase in intracellular Rh123 accumulation after 1 hr by flow cytometry; assay type: cell-based
Outline: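 Exponentially growing MCF-7/ADR cells (3 × 10^5/mL) loaded with Rh123 (5 μM) with or without modulator (5, 10, 20 μM) or verapamil (10 μg/mL), 1 h at 37 °C. Rh123 accumulation (%) by flow cytometry, excitation 488 nm, emission through 530 nm filter; untreated cells as negative control. Mean ± SD of three independent experiments.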

MCF7 [4] = experiment: Increase in adriamycin accumulation in human MCF7 cells at 10 ug/ml after 1 hr by flow cytometry; assay type: functional, cell-based
Outline: (§1)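 4 × 10^5 MCF-7 or MCF-7/ADR cells incubated 1 h at 37 °C with 10.0 μM adriamycin alone or with modulator (5, 10, 20 μM) or verapamil (10 μg/mL); washed twice in ice-cold PBS. Adriamycin accumulation (%) by flow cytometry relative to untreated cells. Mean ± SD, three independent experiments.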

A2780 = experiment: Cytotoxicity against human A2780 cells after 48 hrs by MTT assay; assay type: functional, cell-based; conditions: A2780, 48 h
Outline: (§2)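 Cells seeded at 5000−10 000 per well, preincubated 12 h at 37 °C, 5% CO2, then exposed to a range of concentrations for 48 h. MTT added, absorbance read at 570 nm after 4 h; percent growth inhibition used to derive IC50. Adriamycin as positive control.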

MCF7 [5] = experiment: Cytotoxicity against human MCF7 cells after 48 hrs by MTT assay; assay type: functional, cell-based; conditions: MCF7, 48 h
Outline: as §2

A549 = experiment: Cytotoxicity against human A549 cells after 48 hrs by MTT assay; assay type: functional, cell-based; conditions: A549, 48 h
Outline: as §2

Homo sapiens [6] = species on record: Homo sapiens; experiment: Inhibition of P-gp in human MCF7/ADR cells assessed as increase in intracellular accumulation of adriamycin after 1 hr by flow cytometry; assay type: cell-based
Outline: as §1

Homo sapiens [7] = species on record: Homo sapiens; experiment: Inhibition of P-gp in human MCF7/ADR cells assessed as potentiation of adriamycin-induced cytotoxicity by measuring fold reduction in adriamycin IC50 at 10 uM after 48 hrs by MTT assay relative to adriamycin alone; assay type: cell-based
Outline: (§3)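 MCF-7/ADR (ADM-selected, P-gp-overexpressing) and MCF-7 cells given graded adriamycin with or without modulator (5 or 10 μM) or verapamil 10 μg/mL for 48 h; MTT read at 570 nm. Reversal fold from adriamycin IC50 alone versus IC50 in combination.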

NCI/ADR-RES = experiment: Cytotoxicity against human MCF7/ADR cells after 48 hrs by MTT assay; assay type: functional, cell-based
Outline: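 MTT format as for parental lines: 48 h exposure to various concentrations in ADM-selected P-gp-overexpressing MCF-7/ADR cells, absorbance at 570 nm after 4 h MTT, IC50 from percent growth inhibition.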

MCF7 [8] = experiment: Increase in adriamycin accumulation in human MCF7 cells at 20 uM after 1 hr by flow cytometry; assay type: functional, cell-based
Outline: as §1

Homo sapiens [9] = species on record: Homo sapiens; experiment: Inhibition of P-gp in human MCF7/ADR cells assessed as potentiation of adriamycin-induced cytotoxicity by measuring fold reduction in adriamycin IC50 at 5 uM after 48 hrs by MTT assay relative to adriamycin alone; assay type: cell-based
Outline: as §3

Homo sapiens [10] = species on record: Homo sapiens; experiment: Inhibition of P-gp in human MCF7/ADR cells assessed as increase in intracellular accumulation of adriamycin by measuring increase in fluorescence intensity at 10 uM after 24 hrs by fluorescence microscopic analysis; assay type: cell-based
Outline: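 MCF-7/ADR cells imaged by fluorescence microscopy for adriamycin fluorescence after 24 h incubation with or without modulator (10 μM) or verapamil (10 μg/mL); untreated cells as negative control.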

SMILES | IC50 (A2780) [µM] | IC50 (MCF7 [5]) [µM] | IC50 (A549) [µM] | also measured
COc1ccc(CCN(C)CCCC(C#N)(c2ccc(OC)c(OC)c2)C(C)C)cc1OC (configuration not stated) | – | – | – | inhibition (Homo sapiens [1]): Active; inhibition (Homo sapiens [2]): Dose-dependent effect; inhibition (Homo sapiens [3]): Dose-dependent effect; Activity (MCF7 [4]): inactive
O=C1C[C@@](O)(c2ccccc2)[C@H](O)c2oc3ccc(O)cc3c21 | > 40 | > 40 | > 40 | –
COc1cccc2c1C(=O)c1c(O)c3c(c(O)c1C2=O)C[C@@](O)(C(=O)CO)C[C@@H]3O[C@H]1C[C@H](N)[C@H](O)[C@H](C)O1 [DOXORUBICIN HYDROCHLORIDE] | 0.5 | – | 1.3 | –
COC1=C(c2ccc(OC)cc2)C(=O)C=C(c2ccccc2)C1=O | 3.4 | 19.9 | 40.1 | inhibition (Homo sapiens [2]): Dose-dependent effect; inhibition (Homo sapiens [6]): Dose-dependent effect; fold change (FC) (Homo sapiens [7]): 39.1; IC50 (NCI/ADR-RES): 23.5 µM; Activity (MCF7 [8]): inactive; inhibition (Homo sapiens [3]): Dose-dependent effect; fold change (FC) (Homo sapiens [9]): 1.3; inhibition (Homo sapiens [10]): Active
COc1ccc(-c2c(O)cc(-c3ccccc3)c(OC)c2OC)cc1 | > 40 | > 40 | > 40 | –
COc1cc(-c2ccc(O)cc2)c(O)c2oc3cc(O)ccc3c12 | 14.9 | 11.7 | 27.8 | –
COc1ccc(-c2cc(OC)c(-c3ccccc3O)c(OC)c2OC)cc1 | > 40 | > 40 | > 40 | –
COc1ccc(-c2c(OC)cc(-c3ccccc3)c(OC)c2OC)cc1 | > 40 | > 40 | > 40 | –
COc1cc(-c2ccc(O)cc2)c(O)c2oc3ccc(O)cc3c12 | 21.4 | 17.9 | > 40 | –
COc1cc(-c2ccccc2)c(O)c2oc3ccc(O)cc3c12 | 25.1 | 13.4 | > 40 | –
COC1=C(c2ccccc2O)C(=O)C=C(c2ccc(O)cc2)C1=O | 8.6 | 16.7 | > 40 | –
COc1cc(-c2ccc(O)cc2)c(O)c2oc3ccccc3c12 | 40.1 | 17.5 | > 40 | –
COc1ccc(-c2cc(OC)c(-c3ccccc3)c(OC)c2O)cc1 | > 40 | 38.5 | 12.5 | –

Reference: ChEMBL document CHEMBL4196170, “Cytotoxic p-Terphenyls from the Endolichenic Fungus Floricola striata” (J Nat Prod, 2018)
